Data as given in ChEMBL document CHEMBL2417528, “Synthesis and anticancer activity evaluation of a series of [1,2,4]triazolo[1,5-a]pyridinylpyridines in vitro and in vivo” (Eur J Med Chem, 2013).
pIC50: −log10 of the molar value. Activity calls are given as the source filed them. The calls are words filed in the database; no cut-off is given here.

Experiments:
MCF7 = assay: Antiproliferative activity against human MCF7 cells after 48 hrs by MTT assay; format: functional, cell-based; details: MCF7, 48 h
In short: (§1)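 Cells seeded at 3000–5000 per well in DMEM with 10% FBS and preincubated 24 h at 37 °C. Cell numbers were titrated so controls stay in exponential growth, then 48 h drug exposure. MTT added for 4 h, formazan pelleted by centrifugation and dissolved in DMSO, OD read at 490 nm. IC50 calculated from inhibition ratios, mean of three separate experiments in triplicate.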

[1] = Antiproliferative activity against human U87MG cells after 48 hrs by MTT assay; format: functional, cell-based, U-87MG ATCC; details: U-87 MG; in short: as §1
HCT-116 [2] = assay: Antiproliferative activity against human HCT116 cells after 48 hrs by MTT assay; format: functional, cell-based; details: HCT-116, 48 h; in short: as §1
HCT-116 [3] = assay: Inhibition of PI3K in human HCT116 cells assessed as reduction of AKT phosphorylation at Ser473 at 10 uM after 1 hr by Western blot analysis; format: cell-based
In short: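 HCT-116 cells seeded at 1 × 10⁶ per well in DMEM with 10% FBS and grown 16 h at 37 °C. Treated 1 h at 37 °C at […] or with DMSO. Cells washed in ice-cold PBS, lysed, and clarified at 12,000 rpm for 20 min at 4 °C. Protein quantified by BCA, run on SDS-PAGE, transferred to nitrocellulose, and probed for AKT and p-Ser473 AKT.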

Mus musculus [4] = assay: Toxicity in mouse S180 cells xenografted mouse assessed as mortality at 20 mg/kg, po; format: organism-based, CCRF S-180; set-up: dose 20 mg/kg, route oral; details: in vivo
CCRF S-180 [5] = assay: Antitumor activity against mouse S180 cells xenografted in mouse assessed as inhibition of tumor growth at 5 mg/kg, po qd for 10 days relative to control; format: functional; details: CCRF S-180, 240 h
In short: (§2)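 Mice bearing sarcoma S-180 randomized into three groups of 6. Compound in DMSO/PEG400/5% glucose (10:60:30) given orally once daily for 10 days at 1 or 5 mg/kg. The solvent group received the same volume of vehicle. Mice sacrificed on Day 11, tumors weighed, and tumor-weight inhibitory ratio calculated versus the solvent group.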

Mus musculus [6] = assay: Toxicity in mouse S180 cells xenografted mouse assessed as change on body weight at 1 mg/kg, po qd for 10 days; format: organism-based, CCRF S-180; set-up: dose 1 mg/kg, route oral; details: in vivo, 240 h
In short: (§3)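 S-180 tumor-bearing mice (6 per group) dosed orally once daily for 10 days at 1 or 5 mg/kg in DMSO/PEG400/5% glucose (10:60:30), with a vehicle solvent group. Body weights recorded daily. Animals sacrificed on Day 11.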

Mus musculus [7] = assay: Toxicity in mouse S180 cells xenografted mouse assessed as change on body weight at 5 mg/kg, po qd for 10 days; format: organism-based, CCRF S-180; set-up: dose 5 mg/kg, route oral; details: in vivo, 240 h; in short: as §3
CCRF S-180 [8] = assay: Antitumor activity against mouse S180 cells xenografted in mouse assessed as inhibition of tumor growth at 1 mg/kg, po qd for 10 days relative to control; format: functional; details: CCRF S-180, 240 h; in short: as §2

Structure (SMILES) | pIC50 (MCF7) | pIC50 [1] | pIC50 (HCT-116 [2]) | inhibition (HCT-116 [3]) | Activity (Mus musculus [4]) | inhibition in vivo at 5 mg/kg (CCRF S-180 [5]) | Activity (Mus musculus [6]) | Activity (Mus musculus [7]) | inhibition in vivo at 1 mg/kg (CCRF S-180 [8])
COCCNc1nc2ccc(-c3cnc(OC)c(NS(=O)(=O)c4ccc(F)cc4)c3)cn2n1 | 5.62 | 5.19 | 5.34 |  |  |  |  |  | 
COc1ncc(-c2ccc3nc(NC(C)=O)nn3c2)cc1NS(=O)(=O)c1ccc(Cl)cc1 | 5.70 | 5.68 | 6.13 |  |  |  |  |  | 
CC(=O)Nc1nc2ccc(-c3cnc(Cl)c(NS(=O)(=O)c4ccc(F)cc4)c3)cc2s1 | 6.64 |  |  | Active |  |  |  |  | 
CNC(=O)CNc1nc2ccc(-c3cnc(OC)c(NS(=O)(=O)c4ccc(F)cc4)c3)cn2n1 | 5.60 | 5.14 | 5.31 |  |  |  |  |  | 
COc1ncc(-c2ccn3nc(N)nc3c2)cc1NS(=O)(=O)c1ccc(F)cc1 | 6.04 | 5.75 | 6.09 | Active | Toxic |  |  |  | 
COc1ncc(-c2ccn3nc(NC(C)=O)nc3c2)cc1NS(=O)(=O)c1ccc(F)cc1 | 5.76 | 5.62 | 5.88 |  |  |  |  |  | 
COc1ncc(-c2ccn3nc(NC(C)=O)nc3c2)cc1NS(=O)(=O)c1ccc(Cl)cc1 | 5.91 | 5.67 | 5.88 |  |  |  |  |  | 
COc1ncc(-c2ccc3nc(NC(C)=O)nn3c2)cc1NS(=O)(=O)c1ccc(F)cc1 | 6.08 | 5.74 | 6.07 | Active | Non-toxic | 75.8% | Non-toxic | < 90% | 20%
COc1ncc(-c2ccc3nc(NC(C)=O)nn3c2)cc1NS(=O)(=O)c1ccc(F)cc1F | 6.06 | 5.70 | 6.13 |  |  |  |  |  | 
Cn1c(=O)n(-c2ccc(C(C)(C)C#N)cc2)c2c3cc(-c4cnc5ccccc5c4)ccc3ncc21 [DACTOLISIB] | 6.14 | 5.88 | 5.94 |  |  |  |  |  | 
COc1ncc(-c2ccc3nc(N)nn3c2)cc1NS(=O)(=O)c1ccc(Cl)cc1 | 5.74 | 5.51 | 5.60 |  |  |  |  |  | 
CC(=O)Nc1nc2ccc(-c3cnc(Cl)c(NS(=O)(=O)c4ccc(C)cc4)c3)cn2n1 | 5.49 | 5.42 | 5.58 |  |  |  |  |  | 
COc1ncc(-c2ccc3nc(N)nn3c2)cc1NS(=O)(=O)c1ccc(F)cc1 | 5.71 | 5.40 | 5.53 |  |  |  |  |  | 
CCOCCNc1nc2ccc(-c3cnc(OC)c(NS(=O)(=O)c4ccc(F)cc4)c3)cn2n1 | 5.87 | 5.09 | 5.03 |  |  |  |  |  | 
COc1ncc(-c2ccc3nc(N)nn3c2)cc1NS(=O)(=O)c1ccc(C)cc1 | 5.81 | 5.60 | 5.47 |  |  |  |  |  | 
COc1ncc(-c2ccc3nc(NCC(=O)O)nn3c2)cc1NS(=O)(=O)c1ccc(F)cc1 | 4.90 | 5.01 | 5.06 |  |  |  |  |  | 
COc1ncc(-c2ccn3nc(NC(C)=O)nc3c2)cc1NS(=O)(=O)c1ccc(C)cc1 | 5.87 | 5.69 | 5.86 |  |  |  |  |  | 
CCOC(=O)CNc1nc2ccc(-c3cnc(OC)c(NS(=O)(=O)c4ccc(F)cc4)c3)cn2n1 | 5.36 | 5.10 | 5.36 |  |  |  |  |  | 
COc1ncc(-c2ccc3nc(NC(C)=O)nn3c2)cc1NS(=O)(=O)c1ccc(C)cc1 | 6.09 | 5.80 | 6.22 |  |  |  |  |  | 
O=C(Nc1nc2ccc(-c3cnc(Cl)c(NS(=O)(=O)c4ccc(F)cc4)c3)cn2n1)C1CC1 | < 4.22 | 4.96 | 5.00 |  |  |  |  |  | 
COc1ncc(-c2ccc3nc(NC(=O)C4CC4)nn3c2)cc1NS(=O)(=O)c1ccc(F)cc1 | 5.59 | 5.31 | 5.76 |  |  |  |  |  | 
COc1ncc(-c2ccc3nc(NC(C)=O)nn3c2)cc1NS(=O)(=O)C1CC1 | 5.79 | 5.43 | 5.65 |  |  |  |  |  | 
COc1ncc(-c2ccc3nc(NCC(N)=O)nn3c2)cc1NS(=O)(=O)c1ccc(F)cc1 | 5.08 | 5.24 | 5.21 |  |  |  |  |  | 
CC(=O)Nc1nc2ccc(-c3cnc(Cl)c(NS(=O)(=O)c4ccc(F)cc4)c3)cn2n1 | 4.70 | 5.16 | 5.03 |  |  |  |  |  | 
